From ChEMBL document CHEMBL4033786, “Discovery of Novel 1-Cyclopentenyl-3-phenylureas as Selective, Brain Penetrant, and Orally Bioavailable CXCR2 Antagonists” (J Med Chem, 2018)

Tests used:
[1] = molecular target: C-C chemokine receptor type 5 (Homo sapiens, UniProt P51681); experiment: Agonist activity at CCR5 (unknown origin)
How it was run: (§1)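 β-arrestin assays run in both agonist and antagonist modes across a panel of 18 CXC and CC chemokine receptors.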

[2] = molecular target: C-C chemokine receptor type 2 (Homo sapiens, UniProt P41597); experiment: Antagonist activity at CCR2 (unknown origin); how it was run: as §1
Chain of C-C chemokine receptor type 2 (P41597 whole entry): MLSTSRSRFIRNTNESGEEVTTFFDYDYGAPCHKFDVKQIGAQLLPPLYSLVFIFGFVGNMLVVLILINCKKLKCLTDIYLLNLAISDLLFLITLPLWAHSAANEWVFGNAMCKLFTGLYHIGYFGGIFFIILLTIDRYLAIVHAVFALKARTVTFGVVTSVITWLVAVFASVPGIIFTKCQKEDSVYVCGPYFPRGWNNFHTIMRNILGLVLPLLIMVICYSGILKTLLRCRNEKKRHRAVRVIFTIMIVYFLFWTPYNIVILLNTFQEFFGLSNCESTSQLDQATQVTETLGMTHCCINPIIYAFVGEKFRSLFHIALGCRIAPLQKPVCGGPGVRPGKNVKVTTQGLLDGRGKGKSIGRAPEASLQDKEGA

[3] = molecular target: C-C chemokine receptor type 4 (Homo sapiens, UniProt P51679); experiment: Agonist activity at CCR4 (unknown origin); how it was run: as §1
Chain of C-C chemokine receptor type 4 (P51679 whole entry): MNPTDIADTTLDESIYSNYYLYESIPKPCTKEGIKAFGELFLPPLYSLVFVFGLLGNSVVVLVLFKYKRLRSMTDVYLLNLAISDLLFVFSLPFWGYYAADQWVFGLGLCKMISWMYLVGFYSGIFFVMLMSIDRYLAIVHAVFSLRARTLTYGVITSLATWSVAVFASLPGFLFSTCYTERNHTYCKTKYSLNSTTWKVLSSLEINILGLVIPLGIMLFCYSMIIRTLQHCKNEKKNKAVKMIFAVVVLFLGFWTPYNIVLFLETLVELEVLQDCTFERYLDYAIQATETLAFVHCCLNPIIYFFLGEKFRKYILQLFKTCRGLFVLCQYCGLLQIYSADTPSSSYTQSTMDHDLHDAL

Mus musculus = experiment: Antiinflammatory activity in C57Bl/6 mouse air pouch model assessed as inhibition of carrageenan-induced neutrophil infiltration administered po bid starting from day 3 post air reinflation at 4 hrs post carrageenan induction measured on day 6 post last dose; type: functional, organism-based
How it was run: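 Male C57Bl/6 mice aged 6–8 weeks received 5 mL air dorsally under pentobarbital on day 0, with 2.5 mL re-inflations on days 3 and 6. Oral dosing of vehicle or 1, 3 or 10 mg/kg BID ran from day 3; on day 6 dosing preceded re-inflation and 1 mL 2% carrageenan. At 4 h the pouch was lavaged with 4 mL PBS, and neutrophils were counted on Giemsa-stained cytospins as % of vehicle. One-way ANOVA with Bonferroni.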

[4] = molecular target: C-X-C chemokine receptor type 1 (Homo sapiens, UniProt P25024); experiment: Antagonist activity at CXCR1 (unknown origin)
Chain of C-X-C chemokine receptor type 1 (P25024 whole entry): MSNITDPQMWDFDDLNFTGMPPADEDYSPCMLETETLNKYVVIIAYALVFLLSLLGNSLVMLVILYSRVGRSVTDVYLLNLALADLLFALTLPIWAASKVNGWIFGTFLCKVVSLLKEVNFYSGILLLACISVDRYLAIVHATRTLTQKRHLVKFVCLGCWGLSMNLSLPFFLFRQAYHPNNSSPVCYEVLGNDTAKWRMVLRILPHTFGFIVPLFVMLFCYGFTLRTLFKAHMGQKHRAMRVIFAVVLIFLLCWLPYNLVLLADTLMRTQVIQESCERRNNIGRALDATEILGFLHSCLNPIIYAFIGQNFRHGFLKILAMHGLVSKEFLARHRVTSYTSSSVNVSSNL
How it was run: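 Part of an 18-receptor CXC/CC chemokine receptor panel, each receptor run in β-arrestin recruitment assays in both agonist and antagonist modes.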

Chemerin-like receptor 1 = Chemerin-like receptor 1 (Homo sapiens, UniProt Q99788); experiment: Antagonist activity at CMKLR1 (unknown origin); how it was run: as §1
Chain of Chemerin-like receptor 1 (Q99788 whole entry): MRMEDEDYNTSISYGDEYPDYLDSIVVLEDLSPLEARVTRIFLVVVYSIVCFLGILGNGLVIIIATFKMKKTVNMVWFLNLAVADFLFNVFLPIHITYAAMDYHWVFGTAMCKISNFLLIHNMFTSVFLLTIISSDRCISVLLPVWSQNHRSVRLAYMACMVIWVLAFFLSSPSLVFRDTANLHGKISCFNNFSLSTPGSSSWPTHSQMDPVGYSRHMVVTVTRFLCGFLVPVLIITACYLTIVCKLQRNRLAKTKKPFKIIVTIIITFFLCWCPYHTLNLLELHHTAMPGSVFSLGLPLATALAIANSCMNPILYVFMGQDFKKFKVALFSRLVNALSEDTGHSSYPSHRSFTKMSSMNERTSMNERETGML

[5] = molecular target: T1, Atypical chemokine receptor 3 (Homo sapiens, UniProt P25106); experiment: Agonist activity at CXCR7 (unknown origin); how it was run: as §1
T1 sequence (P25106 whole entry): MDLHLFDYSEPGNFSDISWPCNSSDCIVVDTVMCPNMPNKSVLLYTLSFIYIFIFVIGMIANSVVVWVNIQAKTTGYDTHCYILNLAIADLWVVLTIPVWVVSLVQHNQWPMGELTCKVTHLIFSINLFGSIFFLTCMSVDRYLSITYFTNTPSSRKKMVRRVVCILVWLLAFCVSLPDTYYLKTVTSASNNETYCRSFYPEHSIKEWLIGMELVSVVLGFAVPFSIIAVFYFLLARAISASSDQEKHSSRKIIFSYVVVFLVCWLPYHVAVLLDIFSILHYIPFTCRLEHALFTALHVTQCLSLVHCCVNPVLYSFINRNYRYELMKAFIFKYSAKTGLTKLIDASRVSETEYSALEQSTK

[6] = Oral bioavailability in dog at 1.29 mg/kg measured up to 4 hrs after dose; type: ADME, organism-based, Canis lupus familiaris; details: in vivo
[7] = molecular target: C-X-C chemokine receptor type 5 (Homo sapiens, UniProt P32302); experiment: Antagonist activity at CXCR5 (unknown origin); how it was run: as §1
Chain of C-X-C chemokine receptor type 5 (P32302 whole entry): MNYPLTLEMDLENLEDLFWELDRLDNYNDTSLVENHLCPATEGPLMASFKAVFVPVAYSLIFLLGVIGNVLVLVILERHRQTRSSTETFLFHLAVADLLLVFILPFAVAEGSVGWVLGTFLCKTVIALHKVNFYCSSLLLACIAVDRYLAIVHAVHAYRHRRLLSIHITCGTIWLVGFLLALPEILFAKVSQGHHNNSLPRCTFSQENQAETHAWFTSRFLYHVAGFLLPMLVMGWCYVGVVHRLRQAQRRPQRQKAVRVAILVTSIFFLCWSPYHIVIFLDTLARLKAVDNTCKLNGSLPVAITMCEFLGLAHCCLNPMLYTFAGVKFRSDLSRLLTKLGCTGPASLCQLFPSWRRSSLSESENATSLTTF

[8] = Intrinsic clearance in rat hepatocytes; type: ADME, cell-based, Hepatocyte
[9] = molecular target: C-X-C chemokine receptor type 3 (Homo sapiens, UniProt P49682); experiment: Agonist activity at CXCR3 (unknown origin); how it was run: as §1
Chain of C-X-C chemokine receptor type 3 (P49682 whole entry, the tested form may be a part): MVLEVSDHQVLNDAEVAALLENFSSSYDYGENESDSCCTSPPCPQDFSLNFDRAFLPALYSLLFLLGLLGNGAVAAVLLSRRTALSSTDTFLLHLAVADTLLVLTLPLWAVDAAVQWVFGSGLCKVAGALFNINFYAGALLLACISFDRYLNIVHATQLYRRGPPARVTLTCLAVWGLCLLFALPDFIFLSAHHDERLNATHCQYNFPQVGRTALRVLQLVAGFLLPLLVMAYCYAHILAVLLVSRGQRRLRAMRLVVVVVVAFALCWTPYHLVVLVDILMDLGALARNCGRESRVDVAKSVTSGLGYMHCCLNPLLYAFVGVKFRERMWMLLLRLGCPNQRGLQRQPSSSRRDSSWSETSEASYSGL

[10] = molecular target: T2, C-X-C chemokine receptor type 2 (Homo sapiens, UniProt P25025); experiment: Agonist activity at TEV protease cleavage site linked GAL4-VP16-fused recombinant human CXCR2 expressed in cells assessed as induction of beta-arrestin recruitment by CCF4-AM-fluorescence based FRET assay; type: cell-based
T2 sequence (P25025 whole entry): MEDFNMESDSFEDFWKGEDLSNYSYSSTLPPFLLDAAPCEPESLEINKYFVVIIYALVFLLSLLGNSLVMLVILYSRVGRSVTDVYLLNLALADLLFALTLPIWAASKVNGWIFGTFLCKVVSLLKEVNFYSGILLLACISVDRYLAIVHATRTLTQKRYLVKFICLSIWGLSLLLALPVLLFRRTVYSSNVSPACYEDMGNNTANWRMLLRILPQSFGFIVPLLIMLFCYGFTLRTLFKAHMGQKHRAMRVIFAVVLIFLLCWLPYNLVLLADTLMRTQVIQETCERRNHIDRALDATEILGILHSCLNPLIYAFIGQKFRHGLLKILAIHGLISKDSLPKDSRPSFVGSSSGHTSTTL
How it was run: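 Part of an 18-receptor chemokine panel run in agonist and antagonist modes. Stable line carrying human CXCR2 linked to a TEV site and Gal4-VP16 was starved 24 h at 37 °C, 5% CO2, and incubated overnight with compound dispensed in DMSO. CCF4-AM substrate was loaded for 2 h at room temperature in the dark. Read-out was the background-subtracted 460/530 nm ratio, with sigmoidal curve fit.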

[11] = molecular target: T1, Atypical chemokine receptor 3; experiment: Antagonist activity at CXCR7 (unknown origin); how it was run: as §1
[12] = Volume of distribution at steady state in Wistar rat at 0.98 mg/kg, iv measured up to 4 hrs post dose; type: ADME, organism-based; details: in vivo, read-out: Vdss
[13] = molecular target: C-C chemokine receptor type 3 (Homo sapiens, UniProt P51677); experiment: Antagonist activity at CCR3 (unknown origin); how it was run: as §1
Chain of C-C chemokine receptor type 3 (P51677 whole entry): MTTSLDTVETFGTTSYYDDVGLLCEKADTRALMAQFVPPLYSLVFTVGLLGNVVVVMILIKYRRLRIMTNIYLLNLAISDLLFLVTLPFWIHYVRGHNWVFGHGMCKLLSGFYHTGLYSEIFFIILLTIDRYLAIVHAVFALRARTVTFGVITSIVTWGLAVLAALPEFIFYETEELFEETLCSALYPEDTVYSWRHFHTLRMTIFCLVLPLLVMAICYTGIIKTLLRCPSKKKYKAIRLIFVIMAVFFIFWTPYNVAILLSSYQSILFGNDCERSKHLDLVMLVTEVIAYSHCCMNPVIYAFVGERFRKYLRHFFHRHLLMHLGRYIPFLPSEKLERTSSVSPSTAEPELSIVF

[14] = Volume of distribution at steady state in dog at 0.85 mg/kg, iv measured up to 4 hrs post dose; type: ADME, organism-based, Canis lupus familiaris; details: in vivo, read-out: Vdss
[15] = molecular target: C-X-C chemokine receptor type 6 (Homo sapiens, UniProt O00574); experiment: Agonist activity at CXCR6 (unknown origin); how it was run: as §1
Chain of C-X-C chemokine receptor type 6 (O00574 whole entry): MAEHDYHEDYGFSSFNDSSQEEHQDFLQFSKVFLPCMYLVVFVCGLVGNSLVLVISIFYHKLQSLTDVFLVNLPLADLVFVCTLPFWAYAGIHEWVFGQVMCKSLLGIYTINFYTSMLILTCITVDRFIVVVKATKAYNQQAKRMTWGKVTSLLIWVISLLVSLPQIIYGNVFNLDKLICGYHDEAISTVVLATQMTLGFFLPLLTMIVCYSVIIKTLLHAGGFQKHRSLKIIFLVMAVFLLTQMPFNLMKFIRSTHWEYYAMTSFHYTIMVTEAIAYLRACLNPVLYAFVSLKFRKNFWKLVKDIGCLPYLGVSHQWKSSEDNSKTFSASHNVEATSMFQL

[16] = Ratio of brain dose normalized AUC (0 to 7 hrs) to […] dose normalized AUC (0 to 7 hrs), Kp of the compound in Han-Wistar SOA rat model at 2 mg/kg administered via oral gavage by UPLC/MS/MS analysis; type: ADME, organism-based
How it was run: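 Male Han-Wistar rats given a single 2 mg/kg oral gavage as a suspension in DMSO:1% methylcellulose (1:99). Blood was taken by cardiac puncture under isoflurane at 0.25–7 h, diluted 1:3 with water, and brains were homogenized in 3-fold PBS. Samples were extracted by acetonitrile protein precipitation and quantified by UPLC/MS/MS. Kp = brain DNAUC0-7h/blood DNAUC0-7h; Kp,uu = Kp×Fu,br/Fu,bl.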

Rattus norvegicus [17] = experiment: Dose normalized AUC (0 to infinity) in Wistar rat at 0.98 mg/kg, iv measured up to 4 hrs post dose; type: ADME, organism-based; details: in vivo
Rattus norvegicus [18] = experiment: Antiinflammatory activity in Wistar rat air pouch model assessed as inhibition of carrageenan-induced neutrophil infiltration administered po bid starting from day 3 post air reinflation at 4 hrs post carrageenan induction measured on day 6 post last dose; type: functional, organism-based
How it was run: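 Male Wistar rats aged 8–10 weeks received 20 mL air, then 10 mL re-inflations on days 3 and 6. Oral dosing of vehicle or 1, 3 or 10 mg/kg BID ran from day 3, given on day 6 just before re-inflation and 1 mL 2% carrageenan. Pouch lavage (4 mL PBS) was taken at 4 h, and neutrophils were counted on Giemsa-stained cytospins as % of vehicle.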

[19] = molecular target: C-C chemokine receptor type 8 (Homo sapiens, UniProt P51685); experiment: Agonist activity at CCR8 (unknown origin); how it was run: as §1
Chain of C-C chemokine receptor type 8 (P51685 whole entry): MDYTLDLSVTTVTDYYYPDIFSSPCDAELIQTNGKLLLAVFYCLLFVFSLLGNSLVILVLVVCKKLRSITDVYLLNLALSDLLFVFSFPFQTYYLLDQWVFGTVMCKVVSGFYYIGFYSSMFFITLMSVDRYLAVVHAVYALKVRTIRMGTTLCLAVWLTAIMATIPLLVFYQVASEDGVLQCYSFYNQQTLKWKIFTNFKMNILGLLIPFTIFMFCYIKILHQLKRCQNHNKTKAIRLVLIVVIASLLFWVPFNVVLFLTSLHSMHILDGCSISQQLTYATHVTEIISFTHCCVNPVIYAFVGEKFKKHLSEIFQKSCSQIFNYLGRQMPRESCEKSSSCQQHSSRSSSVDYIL

Canis familiaris = experiment: Dose normalized AUC (0 to infinity) in dog at 0.85 mg/kg, iv measured up to 4 hrs post dose; type: ADME, organism-based, Canis lupus familiaris; details: in vivo
[20] = molecular target: CX3C chemokine receptor 1 (Homo sapiens, UniProt P49238); experiment: Antagonist activity at CX3CR1 (unknown origin); how it was run: as §1
Chain of CX3C chemokine receptor 1 (P49238 whole entry): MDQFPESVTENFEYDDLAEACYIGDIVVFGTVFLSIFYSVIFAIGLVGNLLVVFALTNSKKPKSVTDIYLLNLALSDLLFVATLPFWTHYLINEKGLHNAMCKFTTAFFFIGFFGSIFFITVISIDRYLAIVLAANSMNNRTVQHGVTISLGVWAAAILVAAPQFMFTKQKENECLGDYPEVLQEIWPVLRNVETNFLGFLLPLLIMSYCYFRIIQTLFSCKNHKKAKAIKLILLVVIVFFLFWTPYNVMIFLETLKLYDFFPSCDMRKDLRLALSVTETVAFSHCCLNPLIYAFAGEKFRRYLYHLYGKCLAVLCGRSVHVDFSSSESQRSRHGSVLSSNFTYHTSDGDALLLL

Brain = experiment: Dose normalized AUC (0 to 7 hrs) in Han-Wistar SOA rat model brain at 2 mg/kg administered via oral gavage by UPLC/MS/MS analysis; type: ADME, organism-based; details: in vivo
How it was run: (§2)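 Male Han-Wistar rats were given 2 mg/kg by oral gavage as a suspension in DMSO:1% methylcellulose (1:99). Blood (cardiac puncture, EDTA-K2, under isoflurane) and brains were collected at 0.25–7 h. Brain was homogenised in 3-fold PBS, samples were protein-precipitated and quantified by UPLC/MS/MS.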

[21] = molecular target: C-C chemokine receptor type 6 (Homo sapiens, UniProt P51684); experiment: Antagonist activity at CCR6 (unknown origin); how it was run: as §1
Chain of C-C chemokine receptor type 6 (P51684 whole entry): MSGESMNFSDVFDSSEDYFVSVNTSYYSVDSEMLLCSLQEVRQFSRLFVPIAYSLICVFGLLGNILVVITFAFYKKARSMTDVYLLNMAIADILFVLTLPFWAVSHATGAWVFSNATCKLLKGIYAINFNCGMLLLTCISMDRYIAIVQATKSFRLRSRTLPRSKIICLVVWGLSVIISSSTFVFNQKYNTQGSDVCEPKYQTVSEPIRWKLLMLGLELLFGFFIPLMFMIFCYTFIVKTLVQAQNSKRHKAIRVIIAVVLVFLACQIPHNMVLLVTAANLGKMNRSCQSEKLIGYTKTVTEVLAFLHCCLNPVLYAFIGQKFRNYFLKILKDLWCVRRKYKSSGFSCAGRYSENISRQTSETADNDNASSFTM

Blood = experiment: Dose normalized AUC (0 to 7 hrs) in Han-Wistar SOA rat model blood at 2 mg/kg administered via oral gavage by UPLC/MS/MS analysis; type: ADME, organism-based; details: in vivo; how it was run: as §2

Chain of C-C chemokine receptor type 5 (P51681 whole entry): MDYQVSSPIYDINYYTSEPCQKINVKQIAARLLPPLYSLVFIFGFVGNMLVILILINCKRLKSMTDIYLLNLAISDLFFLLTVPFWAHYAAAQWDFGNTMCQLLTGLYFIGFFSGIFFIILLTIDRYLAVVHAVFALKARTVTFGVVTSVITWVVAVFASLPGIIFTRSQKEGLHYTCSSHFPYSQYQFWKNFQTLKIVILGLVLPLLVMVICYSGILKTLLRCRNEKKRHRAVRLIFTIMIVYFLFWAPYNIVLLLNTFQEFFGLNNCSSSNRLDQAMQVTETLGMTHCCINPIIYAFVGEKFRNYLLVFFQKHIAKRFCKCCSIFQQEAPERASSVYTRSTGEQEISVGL

EC50 [1]: > 10 µM
IC50 [2]: > 10 µM
EC50 [3]: > 10 µM
IC50 [4]: 3.8 µM
IC50 (Chemerin-like receptor 1): > 10 µM
EC50 [5]: > 10 µM
bioavailability [6]: 76%
IC50 [7]: > 10 µM
CLH [8]: 7.7 mL/min/g
EC50 [9]: > 10 µM
EC50 [10]: > 10 µM
IC50 [11]: > 10 µM
Vd [12]: 2.1 L/kg
IC50 [13]: > 10 µM
Vd [14]: 0.88 L/kg
EC50 [15]: > 10 µM
Kp [16]: 0.14
AUC/dose (Rattus norvegicus [17]): 1829 ng·h/mL/mg/kg
EC50 [19]: > 10 µM
AUC/dose (Canis familiaris): 2996 ng·h/mL/mg/kg
IC50 [20]: > 10 µM
AUC/dose (Brain): 87.7 ng·h/g/mg/kg
IC50 [21]: > 10 µM
AUC/dose (Blood): 651 ng·h/mL/mg/kg
SMILES: CC1=CCC[C@H]1NC(=O)Nc1ccc(Cl)c(S(=O)(=O)[C@@]2(C)CCOC2)c1O
inhibition (Mus musculus): Dose-dependent effect
inhibition (Rattus norvegicus [18]): Dose-dependent effect
